Measured values of several laboratories.
Effect on: binding
USP7: Ubiquitin carboxyl-terminal hydrolase 7 (USP7, Homo sapiens, UniProt Q93009)
Tumor necrosis factor receptor superfamily member 9: Tumor necrosis factor receptor superfamily member 9 (Homo sapiens, UniProt Q07011)
MET: Hepatocyte growth factor receptor (MET, Homo sapiens, UniProt P08581)

CC[C@H](C)[C@H](NC(=O)[C@H](CC(C)C)NC(=O)CNC(=O)[C@@H](N)CCCCN)C(=O)N[C@@H](CC(=O)O)C(=O)N[C@@H](Cc1ccc(O)cc1)C(=O)N[C@@H](Cc1ccc(O)cc1)C(=O)N[C@@H](CC(C)C)C(=O)N[C@@H](CCSC)C(=O)N1CCC[C@H]1C(=O)N[C@@H](CO)C(=O)N[C@@H](CC(C)C)C(=O)N[C@@H](CO)C(=O)N[C@H](C(=O)N[C@H](C(=O)N[C@@H](CO)C(=O)N[C@@H](CCCNC(=N)N)C(=O)N[C@@H](CO)C(=O)NCC(=O)N[C@@H](CCCCN)C(=O)O)[C@@H](C)O)[C@@H](C)O
Kd (USP7; ITC; pH 8): 25900 nM

CCCC[C@@H]1NC(=O)[C@H](Cc2ccc(O)cc2)NC(=O)[C@@H]2CCCN2C(=O)[C@H](CC(=O)O)NC(=O)[C@H](C)NC(=O)[C@H](Cc2ccccc2)NC(=O)[C@@H]2CSCCC(=O)N3CN(CN(C3)C(=O)CCSC[C@@H](C(=O)N[C@@H](C)C(N)=O)NC1=O)C(=O)CCSC[C@H](NC(C)=O)C(=O)N[C@@H](CC(C)(C)C)C(=O)N1CCC[C@H]1C(=O)N[C@@H](CCC(=O)O)C(=O)N[C@H](CCCCNC(=O)CCc1cn(CCOCCOCCOCCOCCOCCC(=O)NCCCC[C@H]3NC(=O)[C@H](Cc4cccc5ccccc45)NC(=O)[C@@H]4CCCN4C(=O)[C@@H](NC(C)=O)CSCCC(=O)N4CN5CN(C4)C(=O)CCSC[C@H](NC3=O)C(=O)N[C@@H](CCSC)C(=O)N[C@@H](CCCCNC(=N)N)C(=O)N[C@@H](CC(=O)O)C(=O)N[C@@H](Cc3c[nH]c4ccccc34)C(=O)N[C@@H](CO)C(=O)N[C@@H]([C@@H](C)O)C(=O)N3CCC[C@H]3C(=O)N3C[C@H](O)C[C@H]3C(=O)N[C@@H](Cc3c[nH]c4ccccc34)C(=O)N[C@H](C(N)=O)CSCCC5=O)nn1)C(=O)N1CCC[C@H]1C(=O)N[C@@H](Cc1ccc(O)cc1)C(=O)N2
Kd (Tumor necrosis factor receptor superfamily member 9; SPR): 4.3 nM

CN1CN(c2ccccc2)C2(CCN(CCCC(=O)c3ccc(F)cc3)CC2)C1=O
Kd (D(2) dopamine receptor (Drd2, Rattus norvegicus, UniProt P61169); radioligand; cell membranes): 0.09 nM

CCCC[C@@H]1NC(=O)[C@H](Cc2ccc(O)cc2)NC(=O)[C@@H]2CCCN2C(=O)[C@H](CC(=O)O)NC(=O)[C@H](C)NC(=O)[C@H](Cc2ccccc2)NC(=O)[C@@H]2CSCCC(=O)N3CN(CN(C3)C(=O)CCSC[C@@H](C(=O)N[C@@H](C)C(N)=O)NC1=O)C(=O)CCSC[C@H](NC(C)=O)C(=O)N[C@@H](CC(C)(C)C)C(=O)N1CCC[C@H]1C(=O)N[C@@H](CCC(=O)O)C(=O)N[C@H](CCCCNC(=O)CCc1cn(CCOCCOCCOCCOCCOCCC(=O)N[C@H]3CSCCC(=O)N4CN5CN(C4)C(=O)CCSC[C@H](NC(=O)CNC(=O)[C@H](Cc4ccccc4)NC(=O)[C@@H]4CCCN4C3=O)C(=O)N[C@@H](CCSC)C(=O)N[C@@H](CCCCNC(=N)N)C(=O)N[C@@H](CC(=O)O)C(=O)N[C@@H](Cc3c[nH]c4ccccc34)C(=O)N[C@@H](CO)C(=O)N[C@@H]([C@@H](C)O)C(=O)N3CCC[C@H]3C(=O)N3C[C@H](O)C[C@H]3C(=O)N[C@@H](Cc3c[nH]c4ccccc34)C(=O)N[C@H](C(N)=O)CSCCC5=O)nn1)C(=O)N1CCC[C@H]1C(=O)N[C@@H](Cc1ccc(O)cc1)C(=O)N2
Kd (Tumor necrosis factor receptor superfamily member 9; SPR): 3.7 nM

CC(c1ccccc1Cl)n1cc(-c2cc(F)cc(F)c2)c(=O)[nH]c1=O (stereo not shown)
Kd (MET): 39800 nM

CC(C)C[C@H](NC(=O)[C@@H]1CCCN1C(=O)[C@H](Cc1ccccc1)NC(=O)[C@H](CCC(=O)O)NC(=O)[C@@H](N)CC(N)=O)C(=O)N[C@@H](CS)C(=O)N[C@@H](CO)C(=O)N[C@@H](CC(C)C)C(=O)N1CCC[C@H]1C(=O)N[C@@H](CCC(=O)O)C(=O)NCC(=O)O
Kd (USP7; ITC; pH 8): 118000 nM

C[C@@H](c1ccccc1)n1cc(-c2cc(F)cc(F)c2)c(=O)[nH]c1=O
Kd (MET): 1000 nM

CCCCC1(CCCCCCCCCCCCC(=O)O)OCC(C)(C)N1[O] (stereo not shown)
Kd (kcsA (Streptomyces lividans, UniProt P0A334)): 100 to 1000 nM

CCCC[C@@H]1NC(=O)[C@H](Cc2ccc(O)cc2)NC(=O)[C@@H]2CCCN2C(=O)[C@H](CC(=O)O)NC(=O)[C@H](C)NC(=O)[C@H](Cc2ccccc2)NC(=O)[C@@H]2CSCCC(=O)N3CN(CN(C3)C(=O)CCSC[C@@H](C(N)=O)NC1=O)C(=O)CCSCCC(=O)N[C@@H](CC(C)(C)C)C(=O)N1CCC[C@H]1C(=O)N[C@@H](CCC(=O)O)C(=O)N[C@H](CCCCNC(=O)CCc1cn(CCOCCOCCOCCOCCOCCC(=O)N[C@H]3CSCCC(=O)N4CN5CN(C4)C(=O)CCSC[C@H](NC(=O)[C@@H](CC(=O)O)NC(=O)[C@H](Cc4cccc6ccccc46)NC(=O)[C@@H]4CCCN4C3=O)C(=O)N[C@@H](CCSC)C(=O)N[C@@H](CCCCNC(=N)N)C(=O)N[C@@H](CC(=O)O)C(=O)N[C@@H](Cc3c[nH]c4ccccc34)C(=O)N[C@@H](CO)C(=O)N[C@@H]([C@@H](C)O)C(=O)N3CCC[C@H]3C(=O)N3C[C@H](O)C[C@H]3C(=O)N[C@@H](Cc3c[nH]c4ccccc34)C(=O)N[C@H](C(N)=O)CSCCC5=O)nn1)C(=O)N1CCC[C@H]1C(=O)N[C@@H](Cc1ccc(O)cc1)C(=O)N2
Kd (Tumor necrosis factor receptor superfamily member 9; SPR): 12 nM

Cc1n[nH]c2c(-c3cn(C(C)c4ccccc4)c(=O)[nH]c3=O)cccc12 (stereo not shown)
Kd (MET): 200 nM
